Calls of active or inactive are those of the source. The rule behind the calls is not given here.
What was measured:
HCT-116 [1] = assay: Antiproliferative activity against human HCT116 cells assessed as cell viability after 72 hrs by MTS assay; type: functional, cell-based; conditions: HCT-116, 72 h
How it was run: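 HCT-116 cells plated, left overnight at 37 °C in 5% CO2/air, then given compound from 10 mg/mL DMSO stock at 100 μM top concentration with serial dilution. After 72 h, MTS/PMS added for 3 h and formazan read at 490 nm. IC50 with 95% CI calculated from viability. Etoposide positive control, DMSO negative control.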

HCT-116 [2] = assay: Induction of apoptosis in human HCT116 cells after 24 hrs by Yo-Pro-1/PI staining-based FACS flow cytometric analysis; type: functional, cell-based
How it was run: (§1)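 HCT116 cells were grown in McCoy's medium with 10% FBS at 37 °C, 5% CO2, to 50% confluence, then treated for 24 h. They were trypsinized, washed in cold PBS and brought to ~1×10^6 cells/mL. Staining was 30 min on ice with 0.1 μM Yo-Pro-1 (apoptotic) and 3 μg/mL PI (necrotic), final concentrations. Flow cytometry used 488 nm excitation. Gates were set with DMSO and 10 μM camptothecin (24 h) controls, excluding debris.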

HCT-116 [3] = assay: Induction of cell death in human HCT116 cells at 32 uM after 24 hrs by Yo-Pro-1/PI staining-based FACS flow cytometric analysis; type: functional; how it was run: as §1
HCT-116 [4] = assay: Induction of apoptosis in human HCT116 cells at 4 uM after 24 hrs by Yo-Pro-1/PI staining-based FACS flow cytometric analysis; type: functional, cell-based; how it was run: as §1
HCT-116 [5] = assay: Induction of cell death in human HCT116 cells at 1 to 16 uM after 24 hrs by Yo-Pro-1/PI staining-based FACS flow cytometric analysis; type: functional; how it was run: as §1
HCT-116 [6] = assay: Induction of apoptosis in human HCT116 cells at 1 to 16 uM after 24 hrs by Yo-Pro-1/PI staining-based FACS flow cytometric analysis; type: functional, cell-based; how it was run: as §1

Row | IC50 (HCT-116 [1]) [µM] | SMILES | further results
1 | 3 | C=C1CC[C@H](Br)C(C)(C)[C@@H]1C[C@@]12OC(C)(C)[C@H](Cl)C[C@]1(Cl)C(=O)c1c(O)cc(O)cc1C2=O | –
2 | 2 | C=C1CC[C@H](Cl)C(C)(C)[C@@H]1C[C@@]12OC(C)(C)[C@H](Cl)C[C@]1(Cl)C(=O)c1c(O)cc(O)cc1C2=O | –
3 | 1 | COc1cc([C@@H]2c3cc4c(cc3[C@@H](O[C@@H]3O[C@@H]5CO[C@@H](C)O[C@H]5[C@H](O)[C@H]3O)[C@H]3COC(=O)[C@H]23)OCO4)cc(OC)c1O [ETOPOSIDE] | –
4 | > 100 | Cc1c(O)cc2c(c1O)C(=O)[C@@]1(Cl)C[C@@H](Br)C(C)(C)O[C@@]1(C[C@H]1C(C)(C)[C@H]3CC[C@]1(C)O3)C2=O | –
5 | 10 | CC1(C)O[C@@]2(C[C@H]3C(C)(C)[C@@H](Cl)CC[C@]3(C)O)C(=O)c3cc(O)cc(O)c3C(=O)[C@@]2(Cl)C[C@H]1Cl | –
6 | < 1 | C=C1CC[C@H](Cl)C(C)(C)[C@@H]1C[C@@]12OC(C)(C)[C@H](Cl)C[C@]1(Cl)C(=O)C1=C(C2=O)C(=[N+]=[N-])C(=O)C(C)=C1O | Activity (HCT-116 [2]): Dose-dependent effect; Activity (HCT-116 [3]): Active
7 | 3 | C=C1CC[C@H](Cl)C(C)(C)[C@@H]1C[C@@]12OC(C)(C)[C@H](Cl)C[C@]1(Cl)C(=O)c1c(cc(O)c(C)c1O)C2=O | Activity (HCT-116 [2]): Dose-dependent effect; Activity (HCT-116 [4]): Active
8 | 17 | Cc1c(O)cc2c(c1O)C(=O)[C@@]1(Cl)C[C@@H](Cl)C(C)(C)O[C@@]1(C[C@H]1C(C)(C)[C@H]3CC[C@]1(C)O3)C2=O | Activity (HCT-116 [2]): Dose-dependent effect; Activity (HCT-116 [4]): Active
9 | > 100 | Cc1c(O)cc2c(c1O)C(=O)C1=C[C@@H](Cl)C(C)(C)O[C@@]1(C[C@H]1C(C)(C)[C@@H](Cl)CC[C@]1(C)O)C2=O | –
10 | 15 | Cc1c(O)cc2c(c1O)C(=O)[C@@]1(Cl)C[C@@H](Cl)C(C)(C)O[C@@]1(C[C@H]1C(C)(C)[C@@H](Cl)CC[C@]1(C)O)C2=O | Activity (HCT-116 [2]): Dose-dependent effect; Activity (HCT-116 [5]): Active; Activity (HCT-116 [6]): Active
11 | > 100 | Cc1c(O)cc2c(c1O)C(=O)C1C[C@@H](Cl)C(C)(C)O[C@@]1(C[C@H]1C(C)(C)[C@@H](Cl)CC[C@]1(C)O)C2=O (stereo partly drawn) | –
12 | < 1 | CC1=C(O)C2=C(C(=O)[C@]3(C[C@H]4C(C)(C)[C@@H](Cl)CC[C@]4(C)O)OC(C)(C)[C@H](Cl)C[C@]3(Cl)C2=O)C(=[N+]=[N-])C1=O | –
13 | 49 | Cc1c(O)cc2c(c1O)C(=O)[C@H]1C[C@@H](Br)C(C)(C)O[C@@]1(C[C@H]1C(C)(C)[C@@H](Br)CC[C@]1(C)O)C2=O | –
14 | 6 | CC(C)=CCC/C(C)=C/C[C@@]12OC(C)(C)[C@H](Br)C[C@]1(Cl)C(=O)c1c(cc(O)c(C)c1O)C2=O | –
